The values below come from ChEMBL document CHEMBL1124382, “Synthesis and radioprotective activity of dipeptide cysteamine and cystamine derivatives” (J Med Chem, 1989).

Where “and” joins values, the source holds several entries; their conditions need not be identical. Equal entries are not always repeated.

Data set [1] deals with Mus musculus. Kind of data set: The compound was tested for radioprotective activity (DRF) in mice 15 min before whole body irradiation with value in braces indicating the administered dose in mg/Kg.
Data set [2] can be described thus: The compound was tested for toxicity in mice, expressed as LD50. It counts as organism-based. As to conditions: in vivo. In outline:
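Three-month-old inbred albino CXVII mice (about 25 g) received compounds dissolved in distilled water by intraperitoneal injection. A preliminary study set the dose range. Five groups of 10 mice then each received a different dose within that range. LD50 was derived by probit analysis.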

Data set [3] deals with Mus musculus. The experiment in a line: The compound was tested for radioprotective activity (DRF) in mice 2 hours before whole body irradiation with value in braces indicating the administered dose in mg/Kg.

As a reminder, the LD50 is the dose at which mortality reaches 50%. High values mean lower toxicity, low ones greater toxicity. Compound `CC(=O)SCCNC(=O)CNC(=O)CN` showed a DRF in the data set with Mus musculus [1] of 1.55. Moreover, in data set [2], the LD50 turned out to be 2400 mg/kg.

On to `CC(=O)SCCNC(=O)[C@H](C)NC(=O)CN`, for which the values for the DRF with Mus musculus [3] and with Mus musculus [1] were 1 and 1.25, respectively. The median lethal dose (LD50) in data set [2] was 1500 mg/kg.

As to `NCC(=O)NCC(=O)NCCSSCCNC(=O)CNC(=O)CN`, the DRF in the data set on Mus musculus [3] is 1; with Mus musculus [1] it was 1.1 and 1. Moreover, the 50% lethal dose (LD50) in data set [2] came out at 2000 mg/kg.

For `CC(=O)SCCNC(=O)CN`, the DRF was 1 in the data set on Mus musculus [3]; 1.4 and 1 in the data set on Mus musculus [1]. In data set [2], this compound yielded an LD50 of 1500 mg/kg.

On to `CC(=O)SCCNC(=O)CNC(=O)[C@@H](C)N`, for which the DRF is 1 with Mus musculus [3]; 1.55 and 1 in the data set with Mus musculus [1]. Also, the LD50 in data set [2] was 1500 mg/kg.

For the compound `C[C@H](N)C(=O)NCC(=O)NCCSSCCNC(=O)CNC(=O)[C@@H](C)N`, the DRF in the data set with Mus musculus [1] is 1.35 and 1. In data set [2], this compound came in with an LD50 of 1500 mg/kg.

Take `C[C@H](NC(=O)CN)C(=O)NCCSSCCNC(=O)[C@@H](C)NC(=O)CN`: the DRF with Mus musculus [1] is 1.1. Also, the LD50 in data set [2] stood at 800 mg/kg.
